Calls of active or inactive are those of the source. The calls are words filed in the database; no cut-off is given here.
System: MCF7
Assay: Cell cycle arrest in human MCF7 cells assessed as accumulation at GO phase at 2 uM after 24 hrs by propidium iodide staining based flow cytometry (reference value: 6.09%)
Type: functional
Settings: not given

Row | Structure (SMILES) | Activity [%]
1 | COc1cc([C@@H]2c3cc4c(cc3[C@@H](O[C@@H]3O[C@@H]5CO[C@@H](C)O[C@H]5[C@H](O)[C@H]3O)[C@H]3COC(=O)[C@H]23)OCO4)cc(OC)c1O [ETOPOSIDE] | 7.54
2 | COc1ccccc1/C(=C\c1ccc([N+](=O)[O-])cc1)C(=O)O | 3.07
3 | COc1cc([C@@H]2c3cc4c(cc3[C@H](O)[C@H]3COC(=O)[C@H]23)OCO4)cc(OC)c1OC [PODOFILOX] | 5.9
4 | COc1ccc(/C=C\c2cc(OC)c(OC)c(OC)c2)cc1O [COMBRETASTATIN A4] | 5.07
5 | COc1cccc(/C=C(/C(=O)N[C@@H]2c3cc4c(cc3[C@@H](c3cc(OC)c(OC)c(OC)c3)[C@H]3C(=O)OC[C@@H]32)OCO4)c2cc(OC)c(OC)c(OC)c2)c1 | 4.83

System: MCF7
Assay: Cell cycle arrest in human MCF7 cells assessed as accumulation at G1 phase at 2 uM after 24 hrs by propidium iodide staining based flow cytometry (reference value: 60.5%)
Type: functional
Settings: not given

Row | Structure (SMILES) | Activity [%]
6 | COc1cc([C@@H]2c3cc4c(cc3[C@@H](O[C@@H]3O[C@@H]5CO[C@@H](C)O[C@H]5[C@H](O)[C@H]3O)[C@H]3COC(=O)[C@H]23)OCO4)cc(OC)c1O [ETOPOSIDE] | 17.29
7 | COc1ccccc1/C(=C\c1ccc([N+](=O)[O-])cc1)C(=O)O | 66.28
8 | COc1cc([C@@H]2c3cc4c(cc3[C@H](O)[C@H]3COC(=O)[C@H]23)OCO4)cc(OC)c1OC [PODOFILOX] | 2.38
9 | COc1ccc(/C=C\c2cc(OC)c(OC)c(OC)c2)cc1O [COMBRETASTATIN A4] | 2.49
10 | COc1cccc(/C=C(/C(=O)N[C@@H]2c3cc4c(cc3[C@@H](c3cc(OC)c(OC)c(OC)c3)[C@H]3C(=O)OC[C@@H]32)OCO4)c2cc(OC)c(OC)c(OC)c2)c1 | 52.49

System: MCF7
Assay: Cytotoxicity against human MCF7 cells after 48 hrs by sulforhodamine B assay
Type: functional
Settings: MCF7, 48 h
Outline: (§1)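 SRB growth assay, 48 h continuous exposure. Cells grown in DMEM with 10% FBS and 2 mM L-glutamine, plated at densities set by doubling time, preincubated 24 h at 37 °C, 5% CO2. Four concentrations (0.1, 1, 10, 100 µM) in triplicate wells. TCA fixation, 0.4% SRB staining, absorbance at 540 nm against 690 nm reference. GI50 from time-zero-corrected growth; repeated three times.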

Row | Structure (SMILES) | GI50 [nM]
11 | COc1cc([C@@H]2c3cc4c(cc3[C@@H](O[C@@H]3O[C@@H]5CO[C@@H](C)O[C@H]5[C@H](O)[C@H]3O)[C@H]3COC(=O)[C@H]23)OCO4)cc(OC)c1O [ETOPOSIDE] | 2100
12 | COc1cccc(/C=C(/C(=O)N[C@@H]2c3cc4c(cc3[C@@H](c3cc(OC)c(OC)c(OC)c3)[C@H]3C(=O)OC[C@@H]32)OCO4)c2cc(OC)c(OC)c(OC)c2)c1 | < 100

System: HOP-62
Assay: Cytotoxicity against human HOP62 cells after 48 hrs by sulforhodamine B assay
Type: functional
Settings: HOP-62, 48 h
Outline: as §1

Row | Structure (SMILES) | GI50 [nM]
13 | COc1cc([C@@H]2c3cc4c(cc3[C@@H](O[C@@H]3O[C@@H]5CO[C@@H](C)O[C@H]5[C@H](O)[C@H]3O)[C@H]3COC(=O)[C@H]23)OCO4)cc(OC)c1O [ETOPOSIDE] | 800
14 | COc1cccc(/C=C(/C(=O)N[C@@H]2c3cc4c(cc3[C@@H](c3cc(OC)c(OC)c(OC)c3)[C@H]3C(=O)OC[C@@H]32)OCO4)c2cc(OC)c(OC)c(OC)c2)c1 | 180

System: MCF7
Assay: Cytotoxicity against human MCF7 cells at 2 to 4 uM after 24 hrs by MTT assay
Type: functional, cell-based
Settings: not given
Outline: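 MCF-7 cells in DMEM with 10% fetal calf serum and penicillin/streptomycin, seeded at 10,000 cells/well and incubated overnight. Treated at 2 and 4 µM for 24 h, then medium replaced with MTT and incubated 2 h at 37 °C. Formazan dissolved in extraction buffer and read at 570 nm.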

Row | Structure (SMILES) | Activity
15 | COc1cc([C@@H]2c3cc4c(cc3[C@@H](O[C@@H]3O[C@@H]5CO[C@@H](C)O[C@H]5[C@H](O)[C@H]3O)[C@H]3COC(=O)[C@H]23)OCO4)cc(OC)c1O [ETOPOSIDE] | Active
16 | COc1ccccc1/C(=C\c1ccc([N+](=O)[O-])cc1)C(=O)O | inactive
17 | COc1cc([C@@H]2c3cc4c(cc3[C@H](O)[C@H]3COC(=O)[C@H]23)OCO4)cc(OC)c1OC [PODOFILOX] | inactive
18 | COc1cccc(/C=C(/C(=O)N[C@@H]2c3cc4c(cc3[C@@H](c3cc(OC)c(OC)c(OC)c3)[C@H]3C(=O)OC[C@@H]32)OCO4)c2cc(OC)c(OC)c(OC)c2)c1 | Active

System: A2780
Assay: Cytotoxicity against human A2780 cells after 48 hrs by sulforhodamine B assay
Type: functional
Settings: A2780, 48 h
Outline: as §1

Row | Structure (SMILES) | GI50 [nM]
19 | COc1cc([C@@H]2c3cc4c(cc3[C@@H](O[C@@H]3O[C@@H]5CO[C@@H](C)O[C@H]5[C@H](O)[C@H]3O)[C@H]3COC(=O)[C@H]23)OCO4)cc(OC)c1O [ETOPOSIDE] | 1300
20 | COc1cccc(/C=C(/C(=O)N[C@@H]2c3cc4c(cc3[C@@H](c3cc(OC)c(OC)c(OC)c3)[C@H]3C(=O)OC[C@@H]32)OCO4)c2cc(OC)c(OC)c(OC)c2)c1 | < 100

System: not listed separately
Assay: Cytotoxicity against human DWD cells after 48 hrs by sulforhodamine B assay
Type: functional
Settings: not given
Outline: as §1

Row | Structure (SMILES) | GI50 [nM]
21 | COc1cc([C@@H]2c3cc4c(cc3[C@@H](O[C@@H]3O[C@@H]5CO[C@@H](C)O[C@H]5[C@H](O)[C@H]3O)[C@H]3COC(=O)[C@H]23)OCO4)cc(OC)c1O [ETOPOSIDE] | 600
22 | COc1cccc(/C=C(/C(=O)N[C@@H]2c3cc4c(cc3[C@@H](c3cc(OC)c(OC)c(OC)c3)[C@H]3C(=O)OC[C@@H]32)OCO4)c2cc(OC)c(OC)c(OC)c2)c1 | 2200

System: MCF7
Assay: Cell cycle arrest in human MCF7 cells assessed as accumulation at S phase at 2 uM after 24 hrs by propidium iodide staining based flow cytometry (reference value: 6.99%)
Type: functional
Settings: not given

Row | Structure (SMILES) | Activity [%]
23 | COc1cc([C@@H]2c3cc4c(cc3[C@@H](O[C@@H]3O[C@@H]5CO[C@@H](C)O[C@H]5[C@H](O)[C@H]3O)[C@H]3COC(=O)[C@H]23)OCO4)cc(OC)c1O [ETOPOSIDE] | 12.31
24 | COc1ccccc1/C(=C\c1ccc([N+](=O)[O-])cc1)C(=O)O | 10.53
25 | COc1cc([C@@H]2c3cc4c(cc3[C@H](O)[C@H]3COC(=O)[C@H]23)OCO4)cc(OC)c1OC [PODOFILOX] | 5.13
26 | COc1ccc(/C=C\c2cc(OC)c(OC)c(OC)c2)cc1O [COMBRETASTATIN A4] | 8.03
27 | COc1cccc(/C=C(/C(=O)N[C@@H]2c3cc4c(cc3[C@@H](c3cc(OC)c(OC)c(OC)c3)[C@H]3C(=O)OC[C@@H]32)OCO4)c2cc(OC)c(OC)c(OC)c2)c1 | 6.43

System: ZR-75-1
Assay: Cytotoxicity against human ZR-75-1 cells after 48 hrs by sulforhodamine B assay
Type: functional
Settings: ZR-75-1, 48 h
Outline: as §1

Row | Structure (SMILES) | GI50 [nM]
28 | COc1cc([C@@H]2c3cc4c(cc3[C@@H](O[C@@H]3O[C@@H]5CO[C@@H](C)O[C@H]5[C@H](O)[C@H]3O)[C@H]3COC(=O)[C@H]23)OCO4)cc(OC)c1O [ETOPOSIDE] | 200
29 | COc1cccc(/C=C(/C(=O)N[C@@H]2c3cc4c(cc3[C@@H](c3cc(OC)c(OC)c(OC)c3)[C@H]3C(=O)OC[C@@H]32)OCO4)c2cc(OC)c(OC)c(OC)c2)c1 | 180

System: MCF7
Assay: Induction of apoptosis in human MCF7 cells assessed as double-strand DNA breaks at 2 uM after 24 hrs measured as phosphorylation at ser-139 on H2AX protein by immunostaining relative to control
Type: functional
Settings: not given
Outline: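 MCF-7 cells on coverslips treated 24 h at 2 µM, fixed in 4% paraformaldehyde for 20 min at room temperature, blocked with 1% BSA for 60 min. Anti-γ-H2AX (Ser139) antibody at 1:100 for 2 h at room temperature, then FITC-conjugated anti-rabbit secondary for 1 h. Foci-positive cells scored as percentage against DMSO control.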

Row | Structure (SMILES) | Activity
30 | COc1cc([C@@H]2c3cc4c(cc3[C@@H](O[C@@H]3O[C@@H]5CO[C@@H](C)O[C@H]5[C@H](O)[C@H]3O)[C@H]3COC(=O)[C@H]23)OCO4)cc(OC)c1O [ETOPOSIDE] | 70%
31 | COc1ccccc1/C(=C\c1ccc([N+](=O)[O-])cc1)C(=O)O | 30%
32 | COc1cc([C@@H]2c3cc4c(cc3[C@H](O)[C@H]3COC(=O)[C@H]23)OCO4)cc(OC)c1OC [PODOFILOX] | inactive
33 | COc1ccc(/C=C\c2cc(OC)c(OC)c(OC)c2)cc1O [COMBRETASTATIN A4] | 50%

System: MCF7
Assay: Cell cycle arrest in human MCF7 cells assessed as accumulation at G2/M phase at 2 uM after 24 hrs by propidium iodide staining based flow cytometry (reference value: 26.42%)
Type: functional
Settings: not given

Row | Structure (SMILES) | Activity [%]
34 | COc1cc([C@@H]2c3cc4c(cc3[C@@H](O[C@@H]3O[C@@H]5CO[C@@H](C)O[C@H]5[C@H](O)[C@H]3O)[C@H]3COC(=O)[C@H]23)OCO4)cc(OC)c1O [ETOPOSIDE] | 62.86
35 | COc1ccccc1/C(=C\c1ccc([N+](=O)[O-])cc1)C(=O)O | 20.12
36 | COc1cc([C@@H]2c3cc4c(cc3[C@H](O)[C@H]3COC(=O)[C@H]23)OCO4)cc(OC)c1OC [PODOFILOX] | 86.59
37 | COc1ccc(/C=C\c2cc(OC)c(OC)c(OC)c2)cc1O [COMBRETASTATIN A4] | 84.41
38 | COc1cccc(/C=C(/C(=O)N[C@@H]2c3cc4c(cc3[C@@H](c3cc(OC)c(OC)c(OC)c3)[C@H]3C(=O)OC[C@@H]32)OCO4)c2cc(OC)c(OC)c(OC)c2)c1 | 36.35

System: MCF7
Assay: Induction of apoptosis in human MCF7 cells assessed as single-strand DNA break at 2 uM after 24 hrs by comet assay relative to control
Type: functional
Settings: not given
Outline: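 Alkaline comet assay in MCF-7 cells after 24 h at 2 µM. Electrophoresis 20 min at 40 V in 0.5% TBE pH 8, SYBR Green I stain, fluorescence microscopy; percentage of cells with tails scored.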

Row | Structure (SMILES) | Activity [%]
39 | COc1cc([C@@H]2c3cc4c(cc3[C@@H](O[C@@H]3O[C@@H]5CO[C@@H](C)O[C@H]5[C@H](O)[C@H]3O)[C@H]3COC(=O)[C@H]23)OCO4)cc(OC)c1O [ETOPOSIDE] | 10
40 | COc1ccccc1/C(=C\c1ccc([N+](=O)[O-])cc1)C(=O)O | 20

System: A549
Assay: Cytotoxicity against human A549 cells after 48 hrs by sulforhodamine B assay
Type: functional
Settings: A549, 48 h
Outline: as §1

Row | Structure (SMILES) | GI50 [nM]
41 | COc1cc([C@@H]2c3cc4c(cc3[C@@H](O[C@@H]3O[C@@H]5CO[C@@H](C)O[C@H]5[C@H](O)[C@H]3O)[C@H]3COC(=O)[C@H]23)OCO4)cc(OC)c1O [ETOPOSIDE] | 3080
42 | COc1cccc(/C=C(/C(=O)N[C@@H]2c3cc4c(cc3[C@@H](c3cc(OC)c(OC)c(OC)c3)[C@H]3C(=O)OC[C@@H]32)OCO4)c2cc(OC)c(OC)c(OC)c2)c1 | 2700

System: COLO 205
Assay: Cytotoxicity against human COLO205 cells after 48 hrs by sulforhodamine B assay
Type: functional
Settings: COLO 205, 48 h
Outline: as §1

Row | Structure (SMILES) | GI50 [nM]
43 | COc1cc([C@@H]2c3cc4c(cc3[C@@H](O[C@@H]3O[C@@H]5CO[C@@H](C)O[C@H]5[C@H](O)[C@H]3O)[C@H]3COC(=O)[C@H]23)OCO4)cc(OC)c1O [ETOPOSIDE] | 130

System: not listed separately
Assay: Cytotoxicity against human Gurav cells after 48 hrs by sulforhodamine B assay
Type: functional
Settings: not given
Outline: as §1

Row | Structure (SMILES) | GI50 [nM]
44 | COc1cc([C@@H]2c3cc4c(cc3[C@@H](O[C@@H]3O[C@@H]5CO[C@@H](C)O[C@H]5[C@H](O)[C@H]3O)[C@H]3COC(=O)[C@H]23)OCO4)cc(OC)c1O [ETOPOSIDE] | 500
45 | COc1cccc(/C=C(/C(=O)N[C@@H]2c3cc4c(cc3[C@@H](c3cc(OC)c(OC)c(OC)c3)[C@H]3C(=O)OC[C@@H]32)OCO4)c2cc(OC)c(OC)c(OC)c2)c1 | 2100
